From ChEMBL document CHEMBL5678815 (Clin Cancer Res, 2017)
Activity calls are given as the source filed them. The calls are words filed in the database; no cut-off is given here.

Key:
[1] = target: 5'-AMP-activated protein kinase catalytic subunit alpha-1 (Homo sapiens) (UniProt Q13131); test: Inhibition of human AMPK-alpha1 assessed as remaining activity at 1 uM by ATP-competition binding assay relative to control
Summary of the method: (§1)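 KINOMEscan ATP-site-dependent competition binding panel of 395 human kinases, with compound tested at 1 μM. Binding is reported as remaining signal relative to control.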

[2] = target: Cyclin-dependent kinase 7 (Homo sapiens) (UniProt P50613); test: Inhibition of human CDK7 assessed as remaining activity at 1 uM by ATP-competition binding assay relative to control; summary of the method: as §1
[3] = test system: Epidermal growth factor receptor (Homo sapiens), P00533 [UNDEFINED MUTATION]; test: Inhibition of human EGFR E746-A750del mutant assessed as remaining activity at 1 uM by ATP-competition binding assay relative to control
Summary of the method: (§2)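 KINOMEscan ATP-site-dependent competition binding assay across a 395-kinase human panel including mutants; compound tested at 1μM; binding expressed relative to control signal.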

[4] = target: Ephrin type-A receptor 2 (Homo sapiens) (UniProt P29317); test: Inhibition of human EPHA2 assessed as remaining activity at 1 uM by ATP-competition binding assay relative to control; summary of the method: as §1
[5] = target: Mitogen-activated protein kinase 6 (Homo sapiens) (UniProt Q16659); test: Inhibition of human ERK3 assessed as remaining activity at 1 uM by ATP-competition binding assay relative to control
Summary of the method: (§3)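 Single-point profiling at 1μM in an ATP-site-dependent competition binding assay across a panel of 395 human kinases, including mutant forms. The read-out is kinase binding signal in the presence of test agent, expressed as inhibition relative to the control signal. This screen assessed noncovalent binding interactions.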

[6] = target: Fibroblast growth factor receptor 3 (Homo sapiens) (UniProt P22607); test: Inhibition of human FGFR3 assessed as remaining activity at 1 uM by ATP-competition binding assay relative to control; summary of the method: as §3
[7] = test system: Receptor-type tyrosine-protein kinase FLT3 (Homo sapiens), P36888 [D835H]; test: Inhibition of human FLT3 D835H mutant assessed as remaining activity at 1 uM by ATP-competition binding assay relative to control; summary of the method: as §3
[8] = target: Homeodomain-interacting protein kinase 1 (Homo sapiens) (UniProt Q86Z02); test: Inhibition of human HIPK1 assessed as remaining activity at 1 uM by ATP-competition binding assay relative to control; summary of the method: as §3
[9] = target: Serine/threonine-protein kinase LATS1 (Homo sapiens) (UniProt O95835); test: Inhibition of human LATS1 assessed as remaining activity at 1 uM by ATP-competition binding assay relative to control; summary of the method: as §3
[10] = target: LIM domain kinase 1 (Homo sapiens) (UniProt P53667); test: Inhibition of human LIMK1 assessed as remaining activity at 1 uM by ATP-competition binding assay relative to control; summary of the method: as §3
[11] = target: Leukocyte tyrosine kinase receptor (Homo sapiens) (UniProt P29376); test: Inhibition of human LTK assessed as remaining activity at 1 uM by ATP-competition binding assay relative to control; summary of the method: as §3
[12] = target: Serine/threonine-protein kinase 3 (Homo sapiens) (UniProt Q13188); test: Inhibition of human MST2 assessed as remaining activity at 1 uM by ATP-competition binding assay relative to control; summary of the method: as §3
[13] = target: Mitogen-activated protein kinase 14 (Homo sapiens) (UniProt Q16539); test: Inhibition of human P38alpha assessed as remaining activity at 1 uM by ATP-competition binding assay relative to control; summary of the method: as §3
[14] = target: Serine/threonine-protein kinase PAK 4 (Homo sapiens) (UniProt O96013); test: Inhibition of human PAK4 assessed as remaining activity at 1 uM by ATP-competition binding assay relative to control; summary of the method: as §3
[15] = target: Serine/threonine-protein kinase N2 (Homo sapiens) (UniProt Q16513); test: Inhibition of human PKN2 assessed as remaining activity at 1 uM by ATP-competition binding assay relative to control
Summary of the method: (§4)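 Single-concentration (1 μM) screen in an ATP-site-dependent competition binding assay (KINOMEscan, outsourced) covering 395 human kinases, mutants included. Non-covalent binding was read as the remaining signal relative to the control signal.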

[16] = target: Serine/threonine-protein kinase PRP4 homolog (Homo sapiens) (UniProt Q13523); test: Inhibition of human PRP4 assessed as remaining activity at 1 uM by ATP-competition binding assay relative to control; summary of the method: as §4
[17] = test system: Proto-oncogene tyrosine-protein kinase receptor Ret (Homo sapiens), P07949 [V804L]; test: Inhibition of human RET V804L assessed as remaining activity at 1 uM by ATP-competition binding assay relative to control; summary of the method: as §2
[18] = target: Receptor-interacting serine/threonine-protein kinase 2 (Homo sapiens) (UniProt O43353); test: Inhibition of human RIPK2 assessed as remaining activity at 1 uM by ATP-competition binding assay relative to control; summary of the method: as §4
[19] = target: Ribosomal protein S6 kinase alpha-5 (Homo sapiens) (UniProt O75582); test: Inhibition of human RPS6KA5 assessed as remaining activity at 1 uM by ATP-competition binding assay relative to control; summary of the method: as §4
[20] = target: Uncharacterized serine/threonine-protein kinase SBK3 (Homo sapiens) (UniProt P0C264); test: Inhibition of human SgK110 assessed as remaining activity at 1 uM by ATP-competition binding assay relative to control; summary of the method: as §4
[21] = target: SRSF protein kinase 2 (Homo sapiens) (UniProt P78362); test: Inhibition of human SRPK2 assessed as remaining activity at 1 uM by ATP-competition binding assay relative to control; summary of the method: as §4
[22] = target: cGMP-dependent protein kinase 1 (Homo sapiens) (UniProt Q13976); test: Inhibition of human PRKG1 assessed as remaining activity at 1 uM by ATP-competition binding assay relative to control; summary of the method: as §4
[23] = target: Activated CDC42 kinase 1 (Homo sapiens) (UniProt Q07912); test: Inhibition of human TNK2 assessed as remaining activity at 1 uM by ATP-competition binding assay relative to control; summary of the method: as §4
[24] = In vivo inhibition of BCR signaling in female […] mouse assessed as B-cell function at 25 mg/kg, po administered for 24 hrs and measured after stimulation with anti-IgM for 18 h by flow cytometry analysis relative to control; format: functional, Splenocyte; set-up: scale not given: the % may be the effect or the level left
Summary of the method: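 Female C57BL/6 mice (5/group) received vehicle or 25 mg/kg drug by oral gavage at time zero, with spleens taken at time points from 3 to 24 h. Splenocytes were stimulated ex vivo with goat anti-mouse IgM at 10μg/mL for 18 h at 37°C in 5% CO2, then Fc-blocked and stained for CD19 plus CD69, CD86 or phospho-S6(S235/236), with 7-AAD to exclude dead cells. Read-out was flow cytometry on >5,000 gated CD19+ cells, compared with vehicle.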

[25] = test system: CLL mononuclear cell; test: Antileukemic activity against human CLL mononuclear cells xenografted NSG mouse assessed as reduction in splenic tumor burden at 0.3 mg/ml preadministered with compound via drinking water and measured after 3 weeks by flow cytometry analysis; format: functional, cell-based
Summary of the method: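 Primary CLL patient mononuclear cells (1 × 10^8 per mouse) engrafted into NSG mice on day 0 after busulfan priming on day −1. Vehicle or drug was given in drinking water from day −1. Mice were killed 3 weeks after engraftment; spleens homogenized, filtered and RBC-lysed; whole blood collected. Six patients, 2–5 mice per patient; paired t-test per patient.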

Homeodomain-interacting protein kinase 1 (Homo sapiens), sequence (Q86Z02 whole entry, looked up): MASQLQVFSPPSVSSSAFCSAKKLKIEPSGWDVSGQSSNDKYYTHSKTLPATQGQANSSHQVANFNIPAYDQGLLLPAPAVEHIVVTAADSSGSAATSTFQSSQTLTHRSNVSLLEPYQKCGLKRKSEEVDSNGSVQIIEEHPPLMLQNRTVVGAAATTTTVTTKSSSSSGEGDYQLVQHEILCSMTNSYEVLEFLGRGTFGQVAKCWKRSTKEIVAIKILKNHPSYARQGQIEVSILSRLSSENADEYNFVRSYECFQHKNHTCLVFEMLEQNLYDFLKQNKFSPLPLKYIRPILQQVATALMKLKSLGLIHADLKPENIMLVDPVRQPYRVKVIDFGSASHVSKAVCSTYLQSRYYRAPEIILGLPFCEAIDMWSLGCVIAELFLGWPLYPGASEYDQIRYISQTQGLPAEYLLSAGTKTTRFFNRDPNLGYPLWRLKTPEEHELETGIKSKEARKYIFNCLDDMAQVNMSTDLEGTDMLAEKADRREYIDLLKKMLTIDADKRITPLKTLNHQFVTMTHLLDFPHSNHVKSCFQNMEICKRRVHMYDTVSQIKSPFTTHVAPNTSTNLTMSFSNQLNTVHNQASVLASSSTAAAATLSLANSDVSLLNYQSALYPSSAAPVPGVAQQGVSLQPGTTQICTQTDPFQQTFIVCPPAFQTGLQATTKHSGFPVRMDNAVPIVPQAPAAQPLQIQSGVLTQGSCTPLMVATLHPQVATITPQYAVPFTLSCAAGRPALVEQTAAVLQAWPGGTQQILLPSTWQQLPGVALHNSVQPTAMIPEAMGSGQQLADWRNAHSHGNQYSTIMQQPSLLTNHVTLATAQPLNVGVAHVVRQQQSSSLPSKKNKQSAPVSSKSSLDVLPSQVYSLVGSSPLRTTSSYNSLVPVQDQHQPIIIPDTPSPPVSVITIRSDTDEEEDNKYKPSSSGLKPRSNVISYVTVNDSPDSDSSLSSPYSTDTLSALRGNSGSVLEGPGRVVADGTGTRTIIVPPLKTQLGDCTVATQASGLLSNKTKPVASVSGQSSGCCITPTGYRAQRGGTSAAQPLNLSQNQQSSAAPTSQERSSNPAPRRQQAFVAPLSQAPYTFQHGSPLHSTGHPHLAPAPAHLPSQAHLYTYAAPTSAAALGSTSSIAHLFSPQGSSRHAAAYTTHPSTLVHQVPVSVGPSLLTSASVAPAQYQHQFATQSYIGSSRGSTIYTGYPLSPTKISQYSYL
Leukocyte tyrosine kinase receptor (Homo sapiens), sequence (P29376 whole entry): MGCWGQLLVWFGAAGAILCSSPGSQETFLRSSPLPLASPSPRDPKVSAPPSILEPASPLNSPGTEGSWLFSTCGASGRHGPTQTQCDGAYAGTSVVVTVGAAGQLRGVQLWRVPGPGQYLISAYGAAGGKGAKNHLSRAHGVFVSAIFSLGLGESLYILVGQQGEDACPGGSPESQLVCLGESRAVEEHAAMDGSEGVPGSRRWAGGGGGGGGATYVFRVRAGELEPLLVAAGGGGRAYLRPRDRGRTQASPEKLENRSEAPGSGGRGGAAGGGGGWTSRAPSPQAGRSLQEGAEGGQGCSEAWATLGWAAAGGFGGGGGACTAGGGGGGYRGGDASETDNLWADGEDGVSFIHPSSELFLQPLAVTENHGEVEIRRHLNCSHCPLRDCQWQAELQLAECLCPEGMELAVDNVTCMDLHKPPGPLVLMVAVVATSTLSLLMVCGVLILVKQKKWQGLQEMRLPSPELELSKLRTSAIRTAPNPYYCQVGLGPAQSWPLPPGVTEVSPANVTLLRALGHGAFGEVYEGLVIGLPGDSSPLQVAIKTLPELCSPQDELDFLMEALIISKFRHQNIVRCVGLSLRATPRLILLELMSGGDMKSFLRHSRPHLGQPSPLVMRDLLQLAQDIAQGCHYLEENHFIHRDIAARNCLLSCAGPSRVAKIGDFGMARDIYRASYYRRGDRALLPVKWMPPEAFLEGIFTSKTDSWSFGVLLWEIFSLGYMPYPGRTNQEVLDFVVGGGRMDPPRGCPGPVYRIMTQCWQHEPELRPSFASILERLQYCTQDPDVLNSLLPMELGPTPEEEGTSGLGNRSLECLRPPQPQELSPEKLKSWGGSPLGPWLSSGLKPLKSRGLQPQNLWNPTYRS
Cyclin-dependent kinase 7 (Homo sapiens), sequence (P50613 whole entry): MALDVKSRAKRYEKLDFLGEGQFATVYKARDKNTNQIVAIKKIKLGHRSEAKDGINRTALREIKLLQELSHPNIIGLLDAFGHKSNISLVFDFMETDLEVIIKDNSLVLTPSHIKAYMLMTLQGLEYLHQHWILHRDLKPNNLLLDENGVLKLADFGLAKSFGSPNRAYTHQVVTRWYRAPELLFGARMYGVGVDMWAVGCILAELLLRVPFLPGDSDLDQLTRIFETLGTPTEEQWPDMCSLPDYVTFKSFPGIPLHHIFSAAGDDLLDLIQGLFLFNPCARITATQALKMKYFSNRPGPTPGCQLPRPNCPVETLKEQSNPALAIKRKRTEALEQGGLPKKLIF
LIM domain kinase 1 (Homo sapiens), sequence (P53667 whole entry, looked up, the tested form may be a part): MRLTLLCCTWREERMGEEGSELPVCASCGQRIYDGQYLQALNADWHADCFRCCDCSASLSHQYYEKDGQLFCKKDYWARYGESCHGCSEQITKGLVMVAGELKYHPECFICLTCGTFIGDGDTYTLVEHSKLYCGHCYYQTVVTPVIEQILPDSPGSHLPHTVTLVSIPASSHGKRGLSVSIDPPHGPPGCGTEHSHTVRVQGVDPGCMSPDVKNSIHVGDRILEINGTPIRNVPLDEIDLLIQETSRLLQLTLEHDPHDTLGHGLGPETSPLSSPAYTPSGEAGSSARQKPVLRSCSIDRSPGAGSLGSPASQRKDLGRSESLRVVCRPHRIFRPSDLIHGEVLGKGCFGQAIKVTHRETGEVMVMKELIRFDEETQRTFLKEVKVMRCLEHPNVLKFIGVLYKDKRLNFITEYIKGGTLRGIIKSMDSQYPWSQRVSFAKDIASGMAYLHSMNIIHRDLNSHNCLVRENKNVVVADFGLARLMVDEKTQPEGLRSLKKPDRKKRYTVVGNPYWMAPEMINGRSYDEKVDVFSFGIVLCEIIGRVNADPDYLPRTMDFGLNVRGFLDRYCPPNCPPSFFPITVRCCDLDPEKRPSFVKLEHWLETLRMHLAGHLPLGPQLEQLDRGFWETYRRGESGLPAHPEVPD
Fibroblast growth factor receptor 3 (Homo sapiens), sequence (P22607 23-806 limits assumed): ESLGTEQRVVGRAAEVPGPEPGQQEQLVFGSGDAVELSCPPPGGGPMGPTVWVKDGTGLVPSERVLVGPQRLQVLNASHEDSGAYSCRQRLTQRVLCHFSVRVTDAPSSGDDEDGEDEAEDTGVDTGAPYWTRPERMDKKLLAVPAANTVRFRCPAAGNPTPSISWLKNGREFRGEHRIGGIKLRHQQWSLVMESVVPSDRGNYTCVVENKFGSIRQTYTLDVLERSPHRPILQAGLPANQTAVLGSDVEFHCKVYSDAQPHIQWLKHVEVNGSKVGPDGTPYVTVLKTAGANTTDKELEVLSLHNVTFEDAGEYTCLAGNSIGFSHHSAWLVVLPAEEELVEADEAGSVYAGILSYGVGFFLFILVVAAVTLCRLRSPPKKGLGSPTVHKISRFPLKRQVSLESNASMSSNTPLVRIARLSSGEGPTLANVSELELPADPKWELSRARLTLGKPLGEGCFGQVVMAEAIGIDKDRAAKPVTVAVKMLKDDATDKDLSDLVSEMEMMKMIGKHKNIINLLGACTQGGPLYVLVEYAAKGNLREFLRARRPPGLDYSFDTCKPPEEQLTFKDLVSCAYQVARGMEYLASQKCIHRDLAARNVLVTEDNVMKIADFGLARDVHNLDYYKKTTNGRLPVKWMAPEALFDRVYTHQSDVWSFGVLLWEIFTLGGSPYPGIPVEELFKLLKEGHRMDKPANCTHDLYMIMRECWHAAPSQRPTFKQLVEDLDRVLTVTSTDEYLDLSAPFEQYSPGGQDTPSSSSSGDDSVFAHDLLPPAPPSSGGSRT
Proto-oncogene tyrosine-protein kinase receptor Ret (Homo sapiens), P07949 [V804L], sequence (P07949 whole entry V804L): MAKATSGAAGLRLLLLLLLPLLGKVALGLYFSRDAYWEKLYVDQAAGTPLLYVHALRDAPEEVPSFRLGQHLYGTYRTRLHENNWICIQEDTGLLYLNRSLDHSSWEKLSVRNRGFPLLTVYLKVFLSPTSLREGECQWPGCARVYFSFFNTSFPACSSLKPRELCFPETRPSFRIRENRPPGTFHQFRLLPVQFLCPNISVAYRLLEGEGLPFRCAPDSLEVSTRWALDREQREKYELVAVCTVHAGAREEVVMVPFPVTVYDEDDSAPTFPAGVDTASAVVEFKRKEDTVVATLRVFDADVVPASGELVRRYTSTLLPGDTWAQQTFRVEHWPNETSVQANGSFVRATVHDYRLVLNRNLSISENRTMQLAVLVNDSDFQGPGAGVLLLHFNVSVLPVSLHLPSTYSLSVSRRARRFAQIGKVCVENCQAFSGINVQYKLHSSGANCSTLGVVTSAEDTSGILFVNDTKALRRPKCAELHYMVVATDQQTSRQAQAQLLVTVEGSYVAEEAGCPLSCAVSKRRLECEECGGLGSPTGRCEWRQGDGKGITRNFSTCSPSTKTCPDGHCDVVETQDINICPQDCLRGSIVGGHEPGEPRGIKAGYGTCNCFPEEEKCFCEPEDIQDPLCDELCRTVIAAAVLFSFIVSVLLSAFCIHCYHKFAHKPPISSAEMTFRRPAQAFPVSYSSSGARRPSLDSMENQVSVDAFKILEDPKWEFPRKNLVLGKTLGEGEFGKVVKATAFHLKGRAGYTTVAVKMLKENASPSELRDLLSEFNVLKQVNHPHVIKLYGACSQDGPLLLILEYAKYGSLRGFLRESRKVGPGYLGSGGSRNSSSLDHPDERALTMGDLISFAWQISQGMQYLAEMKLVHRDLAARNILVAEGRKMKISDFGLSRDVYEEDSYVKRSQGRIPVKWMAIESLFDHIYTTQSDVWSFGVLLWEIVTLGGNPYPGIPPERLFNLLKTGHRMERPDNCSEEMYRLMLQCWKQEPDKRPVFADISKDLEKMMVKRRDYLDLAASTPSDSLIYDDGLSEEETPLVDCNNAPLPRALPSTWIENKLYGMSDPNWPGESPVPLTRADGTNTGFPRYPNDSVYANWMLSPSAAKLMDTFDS

`CC#CC(=O)N1CCC[C@H]1c1nc(-c2ccc(C(=O)Nc3ccccn3)cc2)c2c(N)nccn12` [ACALABRUTINIB] showed an Activity [1] of 86%, an Activity [2] of 74% and an Activity [3] of 85%. For the same compound, the Activity [4] was 91%, the Activity [5] was 94% and the Activity [6] was 87%. The Activity [7] was 86%, the Activity [8] was 90% and the Activity [9] was 93%. The Activity [10] was 13%, the Activity [11] was 86% and the Activity [12] was 65%. The Activity [13] was 84%, the Activity [14] was 88% and the Activity [15] was 86%. It also gave an Activity [16] of 86%, an Activity [17] of 93% and an Activity [18] of 60%. For the same compound, the Activity [19] was 84%, the Activity [20] was 90% and the Activity [21] was 85%. The Activity [22] was 70%, the Activity [23] was 93% and the Activity [24] was about 70%. For the same compound, the Activity [25] was “Active”.
